GALR2 blocker: antagonists of human galanin receptor 2 (GALR2); O43603; GALR2-expressing cells, antagonist mode; inhibition, % at 4 µM; 0.39% of 140,000 active; in the data active = inhibition above about 27%;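 note: cells stimulated with galanin 1-16 at roughly its EC80; 0% = agonist challenge control and 100% = basal control without agonist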
GALR2 agonist: agonists of human galanin receptor 2 (GALR2); 0.48% of 140,000 active; GALR2-expressing cells, agonist activation read-out; activation, % (test concentration not listed); AID 803; in the data active = activation above about 5%, passing the limit was not always enough;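 note: 0% = vehicle buffer wells and 100% = reference agonist at full effect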
Rev-RRE block: HIV Rev-RRE protein-RNA interaction inhibition; P05866; Rev peptide-RRE RNA binding, FRET; inhibition, % at 8 µM; 0.79% of 97,000 active; AID 704;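 active = inhibition above the screen-wide mean plus 3 SD, cut at about 35% in these data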;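 note: 0% = median DMSO wells and 100% = median Neomycin B control wells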
Target sequence (P05866 whole entry, looked up): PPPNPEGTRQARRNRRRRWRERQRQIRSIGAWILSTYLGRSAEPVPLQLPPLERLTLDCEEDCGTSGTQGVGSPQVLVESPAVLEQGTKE
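assay system = Cy5-tagged RRE RNA duplex with fluorescein-tagged Rev peptide | incubation = 5 + 15 min at 25 °C | also added = labelled Rev peptide | measure = % inhibition of FRET ratio versus controls | benchmarks = DMSO wells as 0% and neomycin B wells as 100% inhibition | measured by = FRET fluorescence readout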
EphB4 antag: blocks human EphB4 binding to ephrin-B2 | P54760 | EphB4 LBD / TNYL-RAW-Alexa532 peptide, fluorescence polarization | inhibition, % at 7 µM | 0.15% of 97,000 active | AID 720;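 active = inhibition above the screen-wide mean inhibition plus 3 SD, cut at about 15% in these data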;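 note: 0% = DMSO wells and 100% = excess unlabeled TNYL-RAW peptide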
S1P2 antag: antagonists of human S1P2 receptor; O95136; cell-based S1P2 antagonist assay, inhibition at 5 uM; inhibition, % at 5 µM; 0.21% of 97,000 active; in the data active = inhibition above about 45%;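 note: CRE beta-lactamase reporter cells expressing human S1P2 stimulated with S1P; 0% = agonist at EC80 alone and 100% = agonist plus reference antagonist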
Target sequence (O95136 whole entry, looked up): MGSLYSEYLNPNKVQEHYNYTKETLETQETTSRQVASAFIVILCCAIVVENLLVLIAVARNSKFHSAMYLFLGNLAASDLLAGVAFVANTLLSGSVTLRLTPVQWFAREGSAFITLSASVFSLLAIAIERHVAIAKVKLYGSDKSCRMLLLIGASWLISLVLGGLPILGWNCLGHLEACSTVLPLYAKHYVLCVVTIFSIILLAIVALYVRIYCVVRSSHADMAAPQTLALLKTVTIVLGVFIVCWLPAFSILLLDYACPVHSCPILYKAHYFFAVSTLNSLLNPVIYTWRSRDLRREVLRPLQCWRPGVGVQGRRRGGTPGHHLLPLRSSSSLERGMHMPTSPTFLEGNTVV
S1P2 ag: activates the human S1P2 receptor | AID 729 | S1P2-expressing cell line, agonist reporter read-out | O95136 | activation, % at 4.5 µM | 0.46% of 97,000 active; in the data active = activation above about 16%;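 note: 0% = vehicle low control and 100% = maximal reference agonist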
Numbers without * were called inactive; / = not tested or not shown; [ ] = dose if it differs, or a comment. Most compounds without a hit are left out; they make up all but 1.8% or so of the library.

SMILES	GALR2 blocker	GALR2 agonist	Rev-RRE block	EphB4 antag	S1P2 antag	S1P2 ag
CN(C)C1C(=O)c2ccccc2C1=O	-4	-2	/	/	/	/
CN(C(=S)NC(=O)c1ccc(Br)o1)c1ccccc1	3	-2	/	/	/	/
Cc1cc(/C=N/n2cnnc2)c(C)n1-c1ccc(Cl)cc1Cl	-5	1	0	-2	-17	9
Oc1[nH]c2ccccc2c1N=Nc1nc2ccccc2s1	11	-2	33	15*	15	-7
Cc1ccc2nc3c(cc(C#N)c(=O)n3-c3nccs3)c(=O)n2c1	-22	27*	/	/	/	/
Cc1cccc(OCC(O)CN2CC3(C)CC2CC(C)(C)C3)c1 (centres undefined)	4	6.8*	/	/	/	/
COc1ccccc1NC(=O)CSc1nc2n[nH]c(C)c2c(=N)n1-c1ccccc1Cl	-7	-1	5	-3	-22	21*
CCc1ccc(C2C(C#N)=C(N)SC(N)=C2C#N)cc1	5	-1	41*	-11	-20	-8
O=C(CSC(=S)N1CCOCC1)Nc1nc(=O)c2ccccc2s1	14	0	/	/	/	/
O=C(N/N=C/c1cccc([N+](=O)[O-])c1)c1cnccn1	0	-1	/	/	/	/
Cc1cc([N+](=O)[O-])ccc1N(C)C	4	0	/	/	/	/
COc1ccc(-n2nc(C(=O)NCc3ccco3)c3c4ccccc4n(C)c3c2=O)cc1	12	-1	/	/	/	/
CCOC(=O)c1c(C)oc2c1c1c(c3ccccc32)OCN(Cc2cccnc2)C1	-5	0	8	16*	0	1
CCCN1C(=O)/C(=C/C=C2\N(CC)c3ccccc3C2(C)C)SC1=S	4	0	136*[fluorescence artefact?]	0	13	-9
Cc1cccc(C(=O)N/N=C/c2cc(Br)c(Br)o2)c1	6	-1	/	/	/	/
O=C1N/C(=N\N=C\c2cccnc2)SC1Cc1ccc(SC(F)F)cc1 (centres undefined)	11	-1	6	3	-16	31*
CCOC(=O)c1c(NC(=O)c2cccc(N3C(=O)CCC3=O)c2)sc(C)c1C	3	-2	6	-6	-10	16*
C/C(CCN1CCc2nc(-c3ccccc3)c(-c3ccccc3)cc2C1)=N\O[C@@H](C)c1cn([C@H](CO)Cc2ccccc2)nn1	-3	3	/	/	/	/
CCc1nc2ccccc2c(C(=O)OCC(=O)Nc2cccc(S(=O)(=O)N3CCOCC3)c2)c1C	13	0	12	-5	15	18*
O=C(CC1Nc2ccccc2NC1=O)c1ccccc1 (centres undefined)	11	0	73*	13	14	-7
O=C(O)C1C(c2ccccc2)C(C(=O)Oc2ccccc2)C1c1ccccc1 (centres undefined)	-4	-1	2	7	9	-6
CCNc1ccccc(C(=O)/C=C/c2ccc3c(c2)OCO3)c1=O	1	-4	55*	-2	5	0
Cc1ccc(C(=O)N/C(=C/c2ccco2)C(=O)NCCc2c[nH]c3ccccc23)cc1	-15	0	/	/	/	/
COc1ccc(CSc2nnc(C)n2N)cc1	-8	-1	47*	2	-14	-4
O=c1c2c(-c3ccco3)csc2nc(SCc2cn3cccnc3n2)n1-c1ccccc1	-29	3	1	-5	-40	20*
SMILES	GALR2 blocker	GALR2 agonist	Rev-RRE block	EphB4 antag	S1P2 antag	S1P2 ag
CCN1CCc2c(sc(N)c2C(N)=O)C1	4	6	63*	2	-4	7
Cc1cccc(NC(=O)CSc2nnc(-c3ccc(S(=O)(=O)N4CCCC4)cc3)o2)c1	1	0	4	17*	16	-9
Cc1cc(C)c2sc(NNC(=O)c3ccc(S(=O)(=O)N4CCc5ccccc5C4)cc3)nc2c1	-1	7.7*	/	/	/	/
CCN(CC)c1ccc2cc(-c3nnc(-c4ccc(Br)cc4)o3)c(=O)oc2c1	8	0	140*[fluorescence artefact?]	-3	1	-9
Cc1cc(=O)[nH]c(N/N=C/c2sccc2C)n1	-1	-2	/	/	/	/
Cc1ccc(-c2csc3ncnc(SCC(=O)Nc4nnc(C)s4)c23)cc1	-2	-2	2	4	3	-5
